Key:
Assay type in all cases: functional
MCF7 [1] = test: Down regulation of CHST9 gene expression in human MCF7 cells at IC50 after 48 hrs by cDNA microarray technique relative to control
Outline: (§1)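 8 × 10⁶ cells exposed 48 h to compound at its IC50 concentration; total RNA isolated with trizol/chloroform and RNeasy columns including on-column DNase step; RNA quantified by OD 260/280; DMSO-treated cultures as control.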

MCF7 [2] = test: Upregulation of ADPN gene expression in human MCF7 cells at IC50 after 48 hrs by cDNA microarray technique relative to control
HT-29 [3] = test: Down regulation of FUT9 gene expression in human HT-29 cells at IC50 after 48 hrs by cDNA microarray technique relative to control
Outline: (§2)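 Cells (8 × 10⁶) were cultured in DMEM with 10% heat-inactivated FBS at 37 °C under 5% CO₂. They were exposed for 48 h to compound at its IC₅₀, with DMSO-treated parallel cultures as controls (final DMSO ≤0.1% v/v). Total RNA was isolated by trizol/chloroform phase separation, RNeasy column cleanup and on-column DNase, then quantified by OD260/OD280. Expression was profiled by cDNA microarray relative to control.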

MCF7 [4] = test: Upregulation of LCN12 gene expression in human MCF7 cells at IC50 after 48 hrs by cDNA microarray technique relative to control
HT-29 [5] = test: Upregulation of GALNT10 gene expression in human HT-29 cells at IC50 after 48 hrs by cDNA microarray technique relative to control
MCF7 [6] = test: Upregulation of WBSCR27 gene expression in human MCF7 cells at IC50 after 48 hrs by cDNA microarray technique relative to control
MCF7 [7] = test: Upregulation of FGD3 gene expression in human MCF7 cells at IC50 after 48 hrs by cDNA microarray technique relative to control
MCF7 [8] = test: Down regulation of IL1F9 gene expression in human MCF7 cells at IC50 after 48 hrs by cDNA microarray technique relative to control; outline: as §2
MCF7 [9] = test: Down regulation of THSD2 gene expression in human MCF7 cells at IC50 after 48 hrs by cDNA microarray technique relative to control
MCF7 [10] = test: Down regulation of FLJ22955 gene expression in human MCF7 cells at IC50 after 48 hrs by cDNA microarray technique relative to control; outline: as §2
HT-29 [11] = test: Down regulation of TRPA1 gene expression in human HT-29 cells at IC50 after 48 hrs by cDNA microarray technique relative to control
HT-29 [12] = test: Down regulation of ETV1 gene expression in human HT-29 cells at IC50 after 48 hrs by cDNA microarray technique relative to control; outline: as §2
MCF7 [13] = test: Upregulation of KIAA1277 gene expression in human MCF7 cells at IC50 after 48 hrs by cDNA microarray technique relative to control
MCF7 [14] = test: Upregulation of HOXB2 gene expression in human MCF7 cells at IC50 after 48 hrs by cDNA microarray technique relative to control
HT-29 [15] = test: Down regulation of ADAMTS3 gene expression in human HT-29 cells at IC50 after 48 hrs by cDNA microarray technique relative to control; outline: as §1
HT-29 [16] = test: Down regulation of HAS2 gene expression in human HT-29 cells at IC50 after 48 hrs by cDNA microarray technique relative to control; outline: as §2
HT-29 [17] = test: Upregulation of LOC283385 gene expression in human HT-29 cells at IC50 after 48 hrs by cDNA microarray technique relative to control
HT-29 [18] = test: Down regulation of LIN28 gene expression in human HT-29 cells at IC50 after 48 hrs by cDNA microarray technique relative to control; outline: as §2
MCF7 [19] = test: Down regulation of FLJ37562 gene expression in human MCF7 cells at IC50 after 48 hrs by cDNA microarray technique relative to control; outline: as §2
HT-29 [20] = test: Upregulation of NAV1 gene expression in human HT-29 cells at IC50 after 48 hrs by cDNA microarray technique relative to control
HT-29 [21] = test: Upregulation of IMP-1 gene expression in human HT-29 cells at IC50 after 48 hrs by cDNA microarray technique relative to control
MCF7 [22] = test: Down regulation of AF086546 gene expression in human MCF7 cells at IC50 after 48 hrs by cDNA microarray technique relative to control; outline: as §1
MCF7 [23] = test: Down regulation of ADAMTS3 gene expression in human MCF7 cells at IC50 after 48 hrs by cDNA microarray technique relative to control; outline: as §1
MCF7 [24] = test: Upregulation of OXSR1 gene expression in human MCF7 cells at IC50 after 48 hrs by cDNA microarray technique relative to control
MCF7 [25] = test: Upregulation of MAGEA2B gene expression in human MCF7 cells at IC50 after 48 hrs by cDNA microarray technique relative to control
MCF7 [26] = test: Upregulation of MRPL49 gene expression in human MCF7 cells at IC50 after 48 hrs by cDNA microarray technique relative to control
MCF7 [27] = test: Upregulation of ST3GAL1 gene expression in human MCF7 cells at IC50 after 48 hrs by cDNA microarray technique relative to control
HT-29 [28] = test: Upregulation of UNC5B gene expression in human HT-29 cells at IC50 after 48 hrs by cDNA microarray technique relative to control
HT-29 [29] = test: Down regulation of VPS18 gene expression in human HT-29 cells at IC50 after 48 hrs by cDNA microarray technique relative to control
HT-29 [30] = test: Upregulation of KIAA0553 gene expression in human HT-29 cells at IC50 after 48 hrs by cDNA microarray technique relative to control
HT-29 [31] = test: Down regulation of MGC2654 gene expression in human HT-29 cells at IC50 after 48 hrs by cDNA microarray technique relative to control
HT-29 [32] = test: Down regulation of NIPSNAP3B gene expression in human HT-29 cells at IC50 after 48 hrs by cDNA microarray technique relative to control
HT-29 [33] = test: Upregulation of C1orf24 gene expression in human HT-29 cells at IC50 after 48 hrs by cDNA microarray technique relative to control
HT-29 [34] = test: Down regulation of PRPS1 gene expression in human HT-29 cells at IC50 after 48 hrs by cDNA microarray technique relative to control
HT-29 [35] = test: Down regulation of ORM1 gene expression in human HT-29 cells at IC50 after 48 hrs by cDNA microarray technique relative to control
MCF7 [36] = test: Down regulation of RHAG gene expression in human MCF7 cells at IC50 after 48 hrs by cDNA microarray technique relative to control
MCF7 [37] = test: Upregulation of ANKRD35 gene expression in human MCF7 cells at IC50 after 48 hrs by cDNA microarray technique relative to control
HT-29 [38] = test: Down regulation of ZNF482 gene expression in human HT-29 cells at IC50 after 48 hrs by cDNA microarray technique relative to control

Structure (SMILES): COC(CN(c1ccccc1CO)S(=O)(=O)c1ccccc1[N+](=O)[O-])n1cnc2ncnc(Cl)c21 (racemic)
- fold change (FC) (MCF7 [1]): -2.53
- fold change (FC) (MCF7 [2]): 2.37
- fold change (FC) (HT-29 [3]): -2.25
- fold change (FC) (MCF7 [4]): 2.24
- fold change (FC) (HT-29 [5]): 3.5
- fold change (FC) (MCF7 [6]): 3.59
- fold change (FC) (MCF7 [7]): 2.16
- fold change (FC) (MCF7 [8]): -2.17
- fold change (FC) (MCF7 [9]): -2.28
- fold change (FC) (MCF7 [10]): -2.65
- fold change (FC) (HT-29 [11]): -3.22
- fold change (FC) (HT-29 [12]): -2.63
- fold change (FC) (MCF7 [13]): 2.21
- fold change (FC) (MCF7 [14]): 2.74
- fold change (FC) (HT-29 [15]): -2.43
- fold change (FC) (HT-29 [16]): -2.01
- fold change (FC) (HT-29 [17]): 4.37
- fold change (FC) (HT-29 [18]): -2.02
- fold change (FC) (MCF7 [19]): -2.08
- fold change (FC) (HT-29 [20]): 2.06
- fold change (FC) (HT-29 [21]): 2.88
- fold change (FC) (MCF7 [22]): -2.14
- fold change (FC) (MCF7 [23]): -2.06

Structure (SMILES): O=C(OCC1c2ccccc2-c2ccccc21)N1CC(n2cnc3c(Cl)ncnc32)OCc2ccccc21 (racemic)
- fold change (FC) (MCF7 [24]): 2.21
- fold change (FC) (MCF7 [25]): 2.53
- fold change (FC) (MCF7 [26]): 3.12
- fold change (FC) (MCF7 [27]): 6.38
- fold change (FC) (HT-29 [28]): 2.42
- fold change (FC) (HT-29 [29]): -2.04
- fold change (FC) (HT-29 [30]): 2.07
- fold change (FC) (HT-29 [31]): -2.02
- fold change (FC) (HT-29 [32]): -2.21
- fold change (FC) (HT-29 [33]): 2.44
- fold change (FC) (HT-29 [34]): -2.68
- fold change (FC) (HT-29 [35]): -2.19
- fold change (FC) (MCF7 [36]): -6.26
- fold change (FC) (MCF7 [37]): 6.08
- fold change (FC) (HT-29 [38]): -2.28

Source: ChEMBL document CHEMBL1821604, “Anticancer activity and cDNA microarray studies of a (RS)-1,2,3,5-tetrahydro-4,1-benzoxazepine-3-yl]-6-chloro-9H-purine, and an acyclic (RS)-O,N-acetalic 6-chloro-7H-purine” (Eur J Med Chem, 2011)
